Data as given in ChEMBL document CHEMBL4428062, “Human Toll-like Receptor (TLR) 8-Specific Agonistic Activity in Substituted Pyrimidine-2,4-diamines” (J Med Chem, 2016).
Active and inactive are the calls of the source. No cut-off for these calls is given here.

How the values were obtained:
Assay type in all cases: cell-based
[1] = target: T1, Toll-like receptor 8 (Homo sapiens) (UniProt Q9NR97); test: Agonist activity at human TLR8 expressed in HEK293 cells assessed as induction of NF-kappaB activity at 100 uM by secreted alkaline phosphatase reporter gene assay
T1 sequence (whole entry): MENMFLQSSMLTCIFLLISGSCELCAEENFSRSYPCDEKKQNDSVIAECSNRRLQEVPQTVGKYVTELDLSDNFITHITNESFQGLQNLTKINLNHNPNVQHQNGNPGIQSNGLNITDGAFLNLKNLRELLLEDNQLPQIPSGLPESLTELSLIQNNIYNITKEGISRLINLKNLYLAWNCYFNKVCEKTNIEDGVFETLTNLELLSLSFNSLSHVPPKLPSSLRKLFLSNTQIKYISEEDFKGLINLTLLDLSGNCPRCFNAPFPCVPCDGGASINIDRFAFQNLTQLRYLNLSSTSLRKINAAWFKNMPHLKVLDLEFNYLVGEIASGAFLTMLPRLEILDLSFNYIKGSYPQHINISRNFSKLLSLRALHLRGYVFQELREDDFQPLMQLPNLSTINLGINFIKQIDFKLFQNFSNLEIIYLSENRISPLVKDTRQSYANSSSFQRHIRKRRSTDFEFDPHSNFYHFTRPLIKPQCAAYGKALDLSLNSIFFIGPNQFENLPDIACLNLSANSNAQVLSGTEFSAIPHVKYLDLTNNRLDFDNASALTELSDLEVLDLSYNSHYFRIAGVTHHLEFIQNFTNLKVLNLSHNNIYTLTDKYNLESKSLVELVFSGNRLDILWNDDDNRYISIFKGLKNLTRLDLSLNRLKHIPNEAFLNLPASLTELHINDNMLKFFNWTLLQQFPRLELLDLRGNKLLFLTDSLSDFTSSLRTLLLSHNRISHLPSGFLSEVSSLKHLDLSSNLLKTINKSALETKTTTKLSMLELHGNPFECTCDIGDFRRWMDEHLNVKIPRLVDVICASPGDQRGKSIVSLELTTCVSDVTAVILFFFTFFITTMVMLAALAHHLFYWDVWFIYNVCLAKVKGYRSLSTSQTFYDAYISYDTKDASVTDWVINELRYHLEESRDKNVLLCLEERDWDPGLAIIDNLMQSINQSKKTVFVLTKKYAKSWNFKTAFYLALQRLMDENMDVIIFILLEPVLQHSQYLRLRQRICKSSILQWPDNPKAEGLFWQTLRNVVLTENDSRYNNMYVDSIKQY
In short: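 TLR8 reporter HEK293 cells carrying an NF-κB/AP-1-inducible secreted alkaline phosphatase were exposed to stimuli, with 100 µM as the top concentration tested. sAP released into the supernatant was read at 620 nm with a chromogenic substrate. Samples were run in quadruplicate.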

Toll-like receptor 8 = target: T2, Toll-like receptor 8 (Homo sapiens, UniProt Q9NR97); test: Agonist activity at human TLR8 expressed in HEK293 cells assessed as induction of NF-kappaB activity by secreted alkaline phosphatase reporter gene assay
T2 sequence (Q9NR97 whole entry): T1 sequence (whole entry)
In short: (§1)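 HEK293 reporter lines stably co-transfected with the respective human TLR and an NF-κB/AP-1-driven secreted alkaline phosphatase gene, kept in selection medium. About 10^5 cells/ml were incubated with graded concentrations of stimuli. Supernatant sAP was read spectrophotometrically at 620 nm using a chromogenic substrate in detection medium. EC50 was taken as the arithmetic mean of quadruplicate samples.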

[2] = target: Toll-like receptor 2 (Homo sapiens) (UniProt O60603); test: Agonist activity at human TLR2 expressed in HEK293 cells assessed as induction of NF-kappaB activity by secreted alkaline phosphatase reporter gene assay; in short: as §1
Chain of Toll-like receptor 2 (Homo sapiens) (O60603 whole entry): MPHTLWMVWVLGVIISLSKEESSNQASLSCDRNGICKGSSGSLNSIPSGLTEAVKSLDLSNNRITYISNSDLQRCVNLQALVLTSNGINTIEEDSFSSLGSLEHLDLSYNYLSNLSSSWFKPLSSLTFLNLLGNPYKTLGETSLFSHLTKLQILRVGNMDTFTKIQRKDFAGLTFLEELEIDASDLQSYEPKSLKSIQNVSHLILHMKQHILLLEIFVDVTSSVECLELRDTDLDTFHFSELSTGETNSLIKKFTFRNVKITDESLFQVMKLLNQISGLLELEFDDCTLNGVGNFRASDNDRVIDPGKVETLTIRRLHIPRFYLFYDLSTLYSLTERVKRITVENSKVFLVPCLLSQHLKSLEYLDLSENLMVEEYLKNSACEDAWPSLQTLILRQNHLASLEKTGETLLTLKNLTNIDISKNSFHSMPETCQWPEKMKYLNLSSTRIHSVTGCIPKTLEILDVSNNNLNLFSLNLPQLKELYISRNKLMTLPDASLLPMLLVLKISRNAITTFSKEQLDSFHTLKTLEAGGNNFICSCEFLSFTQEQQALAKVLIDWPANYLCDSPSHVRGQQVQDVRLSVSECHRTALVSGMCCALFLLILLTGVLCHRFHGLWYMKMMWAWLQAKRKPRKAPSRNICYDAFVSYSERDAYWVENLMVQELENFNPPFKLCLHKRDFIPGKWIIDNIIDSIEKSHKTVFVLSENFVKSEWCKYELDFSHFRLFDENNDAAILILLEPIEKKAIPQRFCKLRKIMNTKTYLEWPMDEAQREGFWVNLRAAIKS

[3] = target: Toll-like receptor 3 (Homo sapiens) (UniProt O15455); test: Agonist activity at human TLR3 expressed in HEK293 cells assessed as induction of NF-kappaB activity by secreted alkaline phosphatase reporter gene assay; in short: as §1
Chain of Toll-like receptor 3 (Homo sapiens) (O15455 whole entry): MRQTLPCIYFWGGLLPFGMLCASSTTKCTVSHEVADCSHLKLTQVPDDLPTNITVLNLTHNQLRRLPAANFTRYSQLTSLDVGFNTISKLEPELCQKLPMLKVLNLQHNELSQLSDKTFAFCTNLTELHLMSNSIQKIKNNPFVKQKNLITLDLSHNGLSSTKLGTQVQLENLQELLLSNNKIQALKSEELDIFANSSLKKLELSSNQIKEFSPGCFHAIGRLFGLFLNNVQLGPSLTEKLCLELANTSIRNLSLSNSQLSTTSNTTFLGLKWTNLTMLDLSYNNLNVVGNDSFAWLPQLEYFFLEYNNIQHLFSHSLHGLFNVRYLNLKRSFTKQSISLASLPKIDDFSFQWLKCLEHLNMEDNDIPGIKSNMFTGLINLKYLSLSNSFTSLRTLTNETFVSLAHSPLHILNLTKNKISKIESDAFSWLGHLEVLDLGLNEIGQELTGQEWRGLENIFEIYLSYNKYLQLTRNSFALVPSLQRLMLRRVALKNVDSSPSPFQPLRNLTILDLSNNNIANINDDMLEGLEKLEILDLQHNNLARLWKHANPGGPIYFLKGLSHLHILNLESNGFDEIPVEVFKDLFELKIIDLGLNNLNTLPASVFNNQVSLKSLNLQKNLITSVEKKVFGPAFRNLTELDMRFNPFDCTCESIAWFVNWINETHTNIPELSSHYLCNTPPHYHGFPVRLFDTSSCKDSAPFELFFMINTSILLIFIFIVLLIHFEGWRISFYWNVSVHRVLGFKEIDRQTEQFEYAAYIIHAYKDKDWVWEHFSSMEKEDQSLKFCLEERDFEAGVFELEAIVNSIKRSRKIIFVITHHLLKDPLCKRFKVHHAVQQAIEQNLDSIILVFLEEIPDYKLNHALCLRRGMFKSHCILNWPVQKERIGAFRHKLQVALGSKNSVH

[4] = target: Toll-like receptor 4 (Homo sapiens) (UniProt O00206); test: Agonist activity at human TLR4 expressed in HEK293 cells assessed as induction of NF-kappaB activity by secreted alkaline phosphatase reporter gene assay; in short: as §1
Chain of Toll-like receptor 4 (Homo sapiens) (O00206 whole entry): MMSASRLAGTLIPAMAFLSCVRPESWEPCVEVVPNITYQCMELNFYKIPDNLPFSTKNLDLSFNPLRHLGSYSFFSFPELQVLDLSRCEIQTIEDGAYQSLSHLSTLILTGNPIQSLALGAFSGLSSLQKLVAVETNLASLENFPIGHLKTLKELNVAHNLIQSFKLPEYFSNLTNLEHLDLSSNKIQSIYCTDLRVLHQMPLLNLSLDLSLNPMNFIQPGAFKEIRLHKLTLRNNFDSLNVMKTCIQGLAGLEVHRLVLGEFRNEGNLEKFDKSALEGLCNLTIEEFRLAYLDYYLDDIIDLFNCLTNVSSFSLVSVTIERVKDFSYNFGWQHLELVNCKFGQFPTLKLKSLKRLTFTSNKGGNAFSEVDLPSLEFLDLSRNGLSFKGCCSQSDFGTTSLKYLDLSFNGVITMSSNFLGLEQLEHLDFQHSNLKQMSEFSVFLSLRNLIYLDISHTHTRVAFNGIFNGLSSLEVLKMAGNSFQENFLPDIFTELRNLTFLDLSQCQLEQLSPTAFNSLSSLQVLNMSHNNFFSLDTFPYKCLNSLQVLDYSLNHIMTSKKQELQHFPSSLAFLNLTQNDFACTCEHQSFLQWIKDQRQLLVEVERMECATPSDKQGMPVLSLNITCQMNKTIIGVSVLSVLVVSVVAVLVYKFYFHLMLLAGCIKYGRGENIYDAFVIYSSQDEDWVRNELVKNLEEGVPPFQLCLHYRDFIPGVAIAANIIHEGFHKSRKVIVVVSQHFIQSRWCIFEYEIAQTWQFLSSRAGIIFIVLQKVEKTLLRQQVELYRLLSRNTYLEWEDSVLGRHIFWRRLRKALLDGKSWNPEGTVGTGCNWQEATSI

[5] = target: Toll-like receptor 5 (Homo sapiens) (UniProt O60602); test: Agonist activity at human TLR5 expressed in HEK293 cells assessed as induction of NF-kappaB activity by secreted alkaline phosphatase reporter gene assay; in short: as §1
Chain of Toll-like receptor 5 (Homo sapiens) (O60602 whole entry): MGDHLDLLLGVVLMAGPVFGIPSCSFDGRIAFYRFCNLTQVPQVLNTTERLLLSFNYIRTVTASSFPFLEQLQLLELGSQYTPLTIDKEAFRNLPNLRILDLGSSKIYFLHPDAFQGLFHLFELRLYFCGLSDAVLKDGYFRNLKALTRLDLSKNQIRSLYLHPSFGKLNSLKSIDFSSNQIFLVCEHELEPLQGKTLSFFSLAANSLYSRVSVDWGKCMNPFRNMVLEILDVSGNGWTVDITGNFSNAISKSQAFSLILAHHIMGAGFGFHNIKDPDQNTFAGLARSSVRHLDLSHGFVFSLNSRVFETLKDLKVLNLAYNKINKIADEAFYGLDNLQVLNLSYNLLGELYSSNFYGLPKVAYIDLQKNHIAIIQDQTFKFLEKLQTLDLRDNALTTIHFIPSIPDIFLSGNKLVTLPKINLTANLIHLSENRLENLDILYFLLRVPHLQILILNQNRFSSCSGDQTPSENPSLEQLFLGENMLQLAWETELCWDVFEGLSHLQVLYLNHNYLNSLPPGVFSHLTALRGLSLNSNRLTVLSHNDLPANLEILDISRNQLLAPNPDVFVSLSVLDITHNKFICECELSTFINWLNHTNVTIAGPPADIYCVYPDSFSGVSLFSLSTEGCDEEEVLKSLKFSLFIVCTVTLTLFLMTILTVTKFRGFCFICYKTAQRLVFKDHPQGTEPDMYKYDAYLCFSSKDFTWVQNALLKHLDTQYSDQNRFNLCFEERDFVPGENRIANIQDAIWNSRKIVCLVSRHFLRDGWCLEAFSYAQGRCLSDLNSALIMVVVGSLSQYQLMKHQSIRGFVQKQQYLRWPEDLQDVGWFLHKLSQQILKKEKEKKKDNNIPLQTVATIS

[6] = target: T3, Toll-like receptor 7 (Homo sapiens) (UniProt Q9NYK1); test: Agonist activity at human TLR7 expressed in HEK293 cells assessed as induction of NF-kappaB activity by secreted alkaline phosphatase reporter gene assay; in short: as §1
T3 sequence (whole entry): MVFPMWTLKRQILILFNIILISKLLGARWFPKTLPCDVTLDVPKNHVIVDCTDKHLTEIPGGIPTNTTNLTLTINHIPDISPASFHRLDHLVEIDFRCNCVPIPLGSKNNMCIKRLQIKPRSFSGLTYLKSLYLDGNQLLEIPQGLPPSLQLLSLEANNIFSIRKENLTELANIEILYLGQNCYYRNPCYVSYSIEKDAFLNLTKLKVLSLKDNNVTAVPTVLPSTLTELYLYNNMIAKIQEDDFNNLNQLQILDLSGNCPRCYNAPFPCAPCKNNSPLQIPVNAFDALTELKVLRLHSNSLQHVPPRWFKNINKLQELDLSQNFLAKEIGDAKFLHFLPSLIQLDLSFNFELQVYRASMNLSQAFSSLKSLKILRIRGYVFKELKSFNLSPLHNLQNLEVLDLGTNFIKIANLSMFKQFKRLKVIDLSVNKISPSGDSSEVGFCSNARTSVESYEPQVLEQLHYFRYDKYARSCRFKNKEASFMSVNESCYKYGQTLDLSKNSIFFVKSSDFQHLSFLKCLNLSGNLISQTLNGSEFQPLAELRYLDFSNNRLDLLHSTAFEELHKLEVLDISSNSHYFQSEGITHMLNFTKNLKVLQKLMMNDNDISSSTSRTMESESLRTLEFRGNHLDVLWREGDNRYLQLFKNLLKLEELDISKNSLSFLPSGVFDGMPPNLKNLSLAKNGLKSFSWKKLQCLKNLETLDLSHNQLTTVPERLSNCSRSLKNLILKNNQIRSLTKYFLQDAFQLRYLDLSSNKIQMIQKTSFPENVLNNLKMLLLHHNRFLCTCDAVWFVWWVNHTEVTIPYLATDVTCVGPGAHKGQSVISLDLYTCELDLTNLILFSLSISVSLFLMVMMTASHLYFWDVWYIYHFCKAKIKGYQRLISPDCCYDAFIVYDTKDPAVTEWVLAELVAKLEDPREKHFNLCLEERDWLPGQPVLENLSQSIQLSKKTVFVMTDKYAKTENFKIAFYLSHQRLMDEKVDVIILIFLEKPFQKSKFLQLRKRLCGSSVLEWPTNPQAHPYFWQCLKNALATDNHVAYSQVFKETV

[7] = target: T4, Toll-like receptor 9 (Homo sapiens) (UniProt Q9NR96); test: Agonist activity at human TLR9 expressed in HEK293 cells assessed as induction of NF-kappaB activity by secreted alkaline phosphatase reporter gene assay; in short: as §1
T4 sequence (whole entry): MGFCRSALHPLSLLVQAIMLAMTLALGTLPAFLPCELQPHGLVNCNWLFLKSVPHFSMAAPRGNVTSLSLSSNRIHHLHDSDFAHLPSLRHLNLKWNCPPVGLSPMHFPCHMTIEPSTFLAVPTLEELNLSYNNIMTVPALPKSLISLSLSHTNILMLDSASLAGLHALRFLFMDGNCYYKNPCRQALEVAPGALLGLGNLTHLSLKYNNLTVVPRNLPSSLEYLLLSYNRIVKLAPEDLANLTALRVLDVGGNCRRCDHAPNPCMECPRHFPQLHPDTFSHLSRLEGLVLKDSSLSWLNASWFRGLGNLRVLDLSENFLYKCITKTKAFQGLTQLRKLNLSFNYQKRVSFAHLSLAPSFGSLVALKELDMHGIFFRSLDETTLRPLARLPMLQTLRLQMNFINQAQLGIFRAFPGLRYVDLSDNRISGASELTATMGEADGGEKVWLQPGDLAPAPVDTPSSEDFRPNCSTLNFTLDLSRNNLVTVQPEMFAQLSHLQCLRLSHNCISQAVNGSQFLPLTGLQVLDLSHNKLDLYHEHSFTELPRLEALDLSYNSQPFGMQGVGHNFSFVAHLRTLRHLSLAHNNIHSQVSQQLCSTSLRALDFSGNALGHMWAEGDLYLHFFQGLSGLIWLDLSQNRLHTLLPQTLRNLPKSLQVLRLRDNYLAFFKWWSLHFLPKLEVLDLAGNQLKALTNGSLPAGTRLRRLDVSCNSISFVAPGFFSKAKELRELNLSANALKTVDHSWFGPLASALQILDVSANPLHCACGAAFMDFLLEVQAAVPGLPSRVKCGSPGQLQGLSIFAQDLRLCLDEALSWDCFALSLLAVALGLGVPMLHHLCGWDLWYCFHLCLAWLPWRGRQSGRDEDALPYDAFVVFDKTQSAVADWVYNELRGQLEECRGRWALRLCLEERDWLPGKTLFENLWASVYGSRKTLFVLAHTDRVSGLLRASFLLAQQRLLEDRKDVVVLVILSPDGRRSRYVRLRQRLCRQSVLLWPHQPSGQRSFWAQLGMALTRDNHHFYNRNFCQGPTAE

Activity [1]	Structure (SMILES)	other results
inactive	CCCCN(C)c1nc(N)nc(C)c1I	–
–	CCCCCNc1nc(N)nc(C)c1I	EC50 (Toll-like receptor 8): 3.7 µM
–	CCCCNc1nc(N)nc(C)c1CCCCCN	EC50 (Toll-like receptor 8): 0.3 µM
inactive	CCCC#Cc1cc(C)nc(N)n1	–
–	CCCCNc1nc(N)nc(C)c1CCCN	Activity [2]: inactive; Activity [3]: inactive; Activity [4]: inactive; Activity [5]: inactive; Activity [6]: inactive; Activity [7]: inactive
inactive	CCCCNc1nc(N)nc(-c2ccccc2)c1CCCN	–
inactive	CCCCNc1cc(OC)nc(N)n1	–
–	CCCCNc1cc(C)nc(N)n1	Activity [2]: inactive; Activity [3]: inactive; Activity [4]: inactive; Activity [5]: inactive; Activity [6]: inactive; Activity [7]: inactive
–	CCCCNc1nc(N)nc(C)c1F	EC50 (Toll-like receptor 8): 34 µM
–	CCCCNc1nc(N)nc(C)c1Cc1ccccc1	EC50 (Toll-like receptor 8): 1.2 µM
inactive	CCCCSc1nc(N)nc(C)c1I	–
inactive	CCCCNc1cc(N)nc(N)n1	–
–	CCCCNc1nc(N)nc(C)c1Br	EC50 (Toll-like receptor 8): 8.5 µM
inactive	CCCCCc1nc(N)nc(C)c1I	–
inactive	CCCCOc1nc(N)nc(C)c1I	–
inactive	CCCCNc1nc(N)nc(OC)c1I	–
inactive	CCCCNc1nc(N)nc(N)c1I	–
inactive	CCCCNc1nc(N)nc(-c2ccccc2)c1I	–
inactive	CCCNc1nc(N)nc(C)c1I	–
–	CCCCNc1nc(N)nc(C)c1Cl	EC50 (Toll-like receptor 8): 20 µM
inactive	CCCCNc1nc(N)ncc1I	–
inactive	CCCCCc1cc(C)nc(N)n1	–
inactive	CCCCN(Cc1ccccc1)c1nc(N)nc(C)c1I	–
inactive	CCCCCCNc1nc(N)nc(C)c1I	–
inactive	CCCCNc1cc(Cl)nc(N)n1	–
inactive	CCCCNc1nc(N)nc(Cl)c1I	–
